Only some compounds are listed: those with a hit (about 2.9% of all), similar ones and a draw of the others.
TRPC4 potent: TRPC4 (mouse) allosteric potentiation; HEK293 TRPC4beta/mu-opioid, DAMGO EC20, Fluo-4 Ca2+ flux; stronger effect = higher value; 0.42% of 310,000 active; Q9QUQ5; B-score at 10 µM; AID 2227;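 active = B-score of calcium response area above 5 SD of library B-scores, with initial fluorescence ratio within 5 SD of library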;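 also: B-score of integrated fluorescence ratio over time as area under calcium response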
Target sequence (Q9QUQ5 whole entry, looked up): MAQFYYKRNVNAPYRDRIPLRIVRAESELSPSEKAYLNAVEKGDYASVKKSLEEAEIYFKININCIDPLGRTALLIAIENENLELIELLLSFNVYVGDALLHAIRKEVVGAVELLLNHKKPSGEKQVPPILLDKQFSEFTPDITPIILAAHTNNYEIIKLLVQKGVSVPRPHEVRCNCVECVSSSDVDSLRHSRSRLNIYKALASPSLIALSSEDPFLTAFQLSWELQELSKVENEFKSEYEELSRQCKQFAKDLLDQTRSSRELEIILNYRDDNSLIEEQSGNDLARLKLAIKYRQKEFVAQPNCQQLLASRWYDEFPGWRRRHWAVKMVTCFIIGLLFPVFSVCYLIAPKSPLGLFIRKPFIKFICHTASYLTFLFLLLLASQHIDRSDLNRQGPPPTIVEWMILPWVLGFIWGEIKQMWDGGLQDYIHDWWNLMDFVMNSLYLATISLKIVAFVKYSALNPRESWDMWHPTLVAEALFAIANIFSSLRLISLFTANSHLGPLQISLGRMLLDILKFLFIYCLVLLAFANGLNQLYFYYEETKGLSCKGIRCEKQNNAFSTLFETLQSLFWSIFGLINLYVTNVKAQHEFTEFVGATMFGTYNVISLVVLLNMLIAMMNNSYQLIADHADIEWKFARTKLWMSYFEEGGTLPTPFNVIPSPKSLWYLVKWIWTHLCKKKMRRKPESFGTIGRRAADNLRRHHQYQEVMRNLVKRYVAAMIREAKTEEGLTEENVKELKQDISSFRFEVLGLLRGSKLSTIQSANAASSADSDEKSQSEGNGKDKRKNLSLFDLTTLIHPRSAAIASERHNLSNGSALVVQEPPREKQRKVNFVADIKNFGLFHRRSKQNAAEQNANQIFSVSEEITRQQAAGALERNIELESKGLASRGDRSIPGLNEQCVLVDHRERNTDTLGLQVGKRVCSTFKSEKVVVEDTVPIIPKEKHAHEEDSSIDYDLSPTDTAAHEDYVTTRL
TRPC4 block: TRPC4 (mouse) channel inhibition; 0.39% of 300,000 active; B-score at 10 µM; Q9QUQ5; HEK293 TRPC4beta/mu-opioid, DAMGO-evoked Fluo4 calcium flux; stronger effect = lower value;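 active = B-score over 3 SD under the library average, no early fluorescence shift, positive overall ratio signal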
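Signal: kinetic Fluo4 fluorescence imaging of calcium influx. Material: stable TRPC4beta/mu-opioid receptor HEK293 cells. Probe or stimulus: DAMGO in two steps, submaximal then maximal.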
TRPC4 agonist: activators of mouse TRPC4 channel | Q9QUQ5 | HEK293 TRPC4beta/mu-opioid, Fluo4 calcium fluorescence; stronger effect = higher value | B-score at 10 µM | 0.49% of 310,000 active | AID 2237;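 active = B-score above 5 SD of library B-scores, and initial fluorescence ratio not above library mean plus 5 SD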;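 also: positive B-score marks a calcium rise read as TRPC4 activation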
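Assay system: HEK293 cells stably co-expressing mouse TRPC4beta and mu-opioid receptor / Timing: Fluo4 dye loading 45 min at room temperature, 110 s recording / Signal: Fluo4 calcium-sensitive dye fluorescence, kinetic, 1 Hz baseline / Read-out: integrated baseline-normalised fluorescence ratio, converted to per-well B score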
TRPC6 inh: blocks the mouse TRPC6 cation channel | B-score at 10 µM | Q61143 | HEK293-TRPC6, membrane potential dye, ACh-evoked depolarization; stronger effect = lower value | 1.1% of 310,000 active | AID 2553;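 active = B-score under library mean minus 3 SD, initial fluorescence not abnormally high, positive integrated signal ratio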;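 also: B-score derived from integrated fluorescence ratio over the kinetic read; more negative B-score means stronger inhibition of depolarization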
Kir21 inh: inhibitors of mouse Kir2.1 inward-rectifier potassium channel. P35561. HEK293-Kir2.1, FluxOR thallium flux fluorescence; stronger effect = lower value. B-score at 10 µM. 0.85% of 310,000 active. AID 1672;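 active = fluorescence ratio B-score at or below minus 3 SD of library scores, with starting-brightness B-score within 2 SD, cut at about -4.2 in these data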;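 also: channel flux triggered by added potassium and thallium sulfate stimulus; B-score of peak minus minimum fluorescence over baseline after thallium stimulus; more negative B-score means stronger Kir2.1 block with less thallium influx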
TRPC6 activator: mouse TRPC6 channel activation | Q61143 | HEK293-TRPC6 membrane potential dye fluorescence; stronger effect = higher value | B-score at 10 µM | 0.13% of 310,000 active | AID 2550;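 active = B-score of the integrated fluorescence ratio above library mean plus 3 SD, and starting fluorescence ratio within library mean plus 5 SD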;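 also: higher score means more depolarization so channel activation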
TRPC4 spec 2: mouse TRPC4 off-target activity of TRPC6 inhibitors, second screen; shares compounds with TRPC6 inh; HEK293 TRPC4/MOR, membrane potential dye fluorescence; channel activated by saturating DAMGO dose; inhibition, % at 10 µM; 42% of 920 active;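 active = compounds whose fluorescence signal differed from control wells by over 3 SD, either direction, in both duplicate plates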
TRPC4 spec: mouse TRPC4 off-target activity of TRPC6 inhibitors. 61% of 920 active. shares compounds with TRPC6 inh. activity change, negative = inhibition, % at 10 µM. HEK293 TRPC4/mu-opioid, membrane potential fluorescence;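 active = rise or fall in signal beyond 3 SD of buffer-only wells in both replicate plates, either sign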;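 also: integrated kinetic ratio of fluorescence range over baseline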
HEK293 MPD ctr 2-1: parental HEK293 nonspecific activity of TRPC6 inhibitors, second screen; shares compounds with TRPC6 inh; parental HEK293 membrane potential dye fluorescence; maximal acetylcholine challenge after compound addition; 31% of 920 active; signal change vs control, % at 10 µM; AID 2779;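 active = membrane potential signal moving either way by over 3 SD of the maximum-effect control, in both duplicate plates, meaning non-specific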
HEK293 MPD ctr-1: checks TRPC6 inhibitor effects in parental HEK293 cells | shares compounds with TRPC6 inh | parental HEK293 membrane potential dye fluorescence | membrane potential signal change, % at 10 µM | 60% of 920 active | AID 2780;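 active = membrane potential signal shifting up or down by more than 3 SD of buffer-only wells, on both duplicate plates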
HEK293 MPD ctr-2: parental HEK293 nonspecific activity of TRPC6 modulators | shares compounds with TRPC6 inh | membrane potential dye fluorescence | membrane potential signal change, % at 10 µM | 51% of 2,400 active;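 active = membrane potential signal moves up or down beyond 5 SD from buffer-only wells, on both duplicate plates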
HEK293 MPD ctr 2-2: second check of TRPC6 modulator effects in parental HEK293 cells; membrane potential dye fluorescence; after compound, maximal acetylcholine stimulation; inhibition, % at 10 µM; 14% of 2,400 active; AID 488926; shares compounds with TRPC6 inh;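 active = membrane potential signal drops by more than 5 SD from the mean control signal, in both duplicate plates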;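 also: plate controls were acetylcholine ECmax control wells for no effect and buffer only wells for full effect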
TRPC4 ctr mod: tests whether TRPC6 modulators also affect mouse TRPC4; shares compounds with TRPC6 inh; HEK293 TRPC4/mu-opioid, membrane potential fluorescence; percent change from control (negative = decrease, positive = increase), % at 10 µM; 69% of 2,400 active; AID 488927;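 active = membrane potential signal moved up or down beyond 5 SD of buffer control wells, in both duplicate plates, actives on both sides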;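 also: plate controls were assay buffer wells for no effect and DAMGO maximal-effect wells for full effect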
TRPC4/MOR inh 2: second selectivity test of TRPC6 modulators against mouse TRPC4; shares compounds with TRPC6 inh; HEK293 TRPC4/mu-opioid, membrane potential dye fluorescence; stimulated with maximal-effect DAMGO; 55% of 2,400 active; inhibition, % at 10 µM;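 active = drop in membrane potential signal beyond 5 SD of the control wells in both duplicate plates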;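 also: TRPC4 counter screen for TRPC6 hits run under conditions tuned for TRPC6 not TRPC4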
TRPC6 block conf: mouse TRPC6 inhibitor confirmation | shares compounds with TRPC6 inh | HEK293-TRPC6, membrane potential dye, ACh-evoked depolarization | inhibition, % at 10 µM | 43% of 3,300 active | AID 488960;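 active = fluorescence ratio falls more than 5 SD below the full-stimulation control mean, in both duplicate runs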;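 also: integrated fluorescence ratio of peak minus minimum over baseline after agonist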
TRPC6 act confirm: confirmation of mouse TRPC6 activators; activation, % at 10 µM; 11% of 2,800 active; shares compounds with TRPC6 inh; HEK293-TRPC6 membrane potential dye fluorescence, FDSS;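 active = ratio signal rise beyond 5 SD above unstimulated control wells' mean, seen in both duplicate runs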;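 also: plate controls were buffer EC0 wells for no effect and acetylcholine ECmax response for full effect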
Numbers without * were called inactive; i = inactive; · = no result given.

SMILES	TRPC4 potent	TRPC4 block	TRPC4 agonist	TRPC6 inh	Kir21 inh	TRPC6 activator	HEK293 MPD ctr-2	HEK293 MPD ctr 2-2	TRPC4 ctr mod	TRPC4/MOR inh 2	TRPC6 block conf	TRPC6 act confirm	others
CCn1c(N2CCN(S(=O)(=O)c3ccc(F)cc3)CC2)nc2ccccc21	i	i	i	i	-0.03	i	·	·	·	·	·	·
COC(=O)c1ccc(/C=N/OCC(=O)NC2CCCCCCC2)cc1	i	i	i	-9.1*	1.9	i	·	·	·	·	i	·	TRPC4 spec 2=i;TRPC4 spec=3.9%*;HEK293 MPD ctr 2-1=i;HEK293 MPD ctr-1=3.9%*
C=CC[n+]1c(/C=C/c2ccc(OC(C)=O)c(OC)c2)ccc2ccccc21	i	i	i	-8*	-0.06	i	-301%*	90%*	-57%*	65%*	64%*	i
Oc1cccc2ccc(Nc3ccccn3)nc12	i	i	i	-9.1*	-0.39	i	·	·	·	·	i	i	TRPC4 spec 2=i;TRPC4 spec=-15%*;HEK293 MPD ctr 2-1=i;HEK293 MPD ctr-1=-180%*
Cc1cccc(C(=O)O/N=C/c2c(Cl)n(C)c3ccccc23)c1	i	i	i	i	1.8	i	·	·	·	·	·	·
CN1CCN(c2nc(Nc3cccc(C(F)(F)F)c3)nc(N3CCOCC3)n2)CC1	i	i	i	i	-0.1	i	·	·	·	·	·	·
c1ccc2[nH]c(-c3cscn3)nc2c1	i	i	i	i	-0.24	i	·	·	·	·	·	·
COc1ccc(N=c2cc(-c3ccc(OC)cc3)oc3ccccc23)cc1	i	i	i	-5.5*	-3.8	i	-109%*	i	-26%*	52%*	38%*	i
OC(CCN1CCOCC1)(c1ccc(Cl)cc1)C1CCCCC1 (centres undefined)	i	i	i	-5.7*	-3.5	i	149%*	i	26%*	45%*	44%*	i
O=c1c2ccccc2nc(-c2ccc(Cl)c(Cl)c2)n1O	i	i	i	i	0.59	i	·	·	·	·	·	·
COc1ccc(CNC(=O)C(c2ccco2)N(Cc2ccccc2)C(=O)Cc2cccs2)cc1 (centres undefined)	i	i	i	i	0.99	i	·	·	·	·	·	·
CCc1cc(-c2[nH]ncc2-c2ccc3c(c2)OCO3)c(O)cc1O	i	i	i	-5.3*	-3.8	i	i	i	i	70%*	65%*	i
CCCNC(=O)Cn1c(=O)/c(=C\c2ccc(-c3ccc([N+](=O)[O-])cc3)o2)s/c1=C\C(=O)C(C)(C)C	i	i	i	i	-14	33*	978%*	i	274%*	i	i	281%*
Cc1ccc(NC(=O)c2cc(-c3cccs3)nc3ccccc23)nc1	i	i	i	-6.4*	-0.53	i	i	i	i	39%*	i	i
C[N+]1(CC#CC(O)(c2ccccc2)c2ccccc2)CCCC1	i	i	i	-7.3*	-0.14	i	·	·	·	·	91%*	i	TRPC4 spec 2=i;TRPC4 spec=i;HEK293 MPD ctr 2-1=-27%*;HEK293 MPD ctr-1=i
COc1ccc(C(=O)/C(C#N)=N/Nc2ccc([N+](=O)[O-])cc2)cc1	i	i	i	-5.7*	4.3	i	i	i	i	i	i	i
N#C/C(=C/c1ccc(N2CCOCC2)o1)c1ccc(Br)cc1	i	i	i	i	0.05	25*	568%*	i	152%*	i	i	116%*
CCOC(=O)c1c(CN(C)C)oc2cc(CN(C)C)c(O)c(CSc3ccccc3)c12	i	i	i	i	-1.1	i	·	·	·	·	·	·
CN(c1ccccc1)c1ncccn1	i	i	i	i	0.81	i	·	·	·	·	·	·
Cc1cc(C(=O)Nc2ccon2)cs1	i	i	i	i	0.01	i	·	·	·	·	·	·
C#CCn1cc(Cl)cc(C(=O)Nc2ccccc2)c1=O	i	i	i	-7.1*	-1.3	i	·	·	·	·	i	i	TRPC4 spec 2=i;TRPC4 spec=i;HEK293 MPD ctr 2-1=i;HEK293 MPD ctr-1=i
O=C(c1ccccc1)N1CCCC(c2ccc(Cl)cc2)=N1	i	i	i	i	-0.03	i	·	·	·	·	·	·
CC(=O)/C(=N/Nc1ccccc1[N+](=O)[O-])N1CCCc2ccccc21	i	i	i	-6.6*	-0.7	i	i	i	i	49%*	i	i
COc1ccc2[nH]c3c(N4CCc5ccccc5C4)ncnc3c2c1	i	i	i	i	-0.89	i	·	·	·	·	·	·
CS(=O)(=O)N(CC(O)CON=C1c2ccccc2-c2ccccc21)c1ccc(F)cc1 (centres undefined)	i	i	i	i	0.72	i	·	·	·	·	·	·
CN1Cc2c(N3CCOCC3)nc3sc(C(=O)c4ccc(Br)cc4)c(N)c3c2CC1(C)C	i	i	i	-7.2*	0.49	i	·	·	·	·	i	i	TRPC4 spec 2=i;TRPC4 spec=-11%*;HEK293 MPD ctr 2-1=i;HEK293 MPD ctr-1=-161%*

Compound activity (PubChem)
